Measurements reported in ChEMBL document CHEMBL1140759, “Synthesis, anti-Toxoplasma gondii and antimicrobial activities of benzaldehyde 4-phenyl-3-thiosemicarbazones and 2-[(phenylmethylene)hydrazono]-4-oxo-3-phenyl-5-thiazolidineacetic acids” (Bioorg Med Chem, 2008).
Converted amounts (≈) assume the structure as drawn.

Columns and labels:
Staphylococcus aureus [1] = assay: Antimicrobial activity against Staphylococcus aureus at 100 ug/disc; assay type: functional; conditions: read-out: IZ
Procedure, shortened: (§1)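 Agar disc diffusion: paper discs loaded with compound placed on agar plates seeded with a standardised microbial suspension. DMSO-only discs served as negative control. Chloramphenicol and rifampicin (bacteria) or nistatin (fungi) gave reference zones. Read-out was mean zone of inhibition diameter (mm). Each experiment was run three times and repeated if results differed.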

Bacillus subtilis [2] = assay: Antimicrobial activity against Bacillus subtilis at 100 ug/disc; assay type: functional; conditions: read-out: IZ
Procedure, shortened: (§2)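 Disc diffusion on agar plates inoculated with a standardized microbial suspension, with paper discs carrying known compound amounts. DMSO-only discs served as negative controls, and chloramphenicol, rifampicin (bacteria) or nistatin (fungi) as references. The read-out is the mean inhibition zone diameter in mm. Each run was done three times and repeated if results differed.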

Micrococcus luteus [3] = assay: Antimicrobial activity against Micrococcus luteus at 100 ug/disc; assay type: functional; conditions: read-out: IZ; procedure, shortened: as §2
Escherichia coli [4] = assay: Antimicrobial activity against Escherichia coli at 100 ug/disc; assay type: functional; conditions: read-out: IZ; procedure, shortened: as §2
Enterococcus faecalis [5] = assay: Antimicrobial activity against Streptococcus faecalis at 100 ug/disc; assay type: functional; conditions: read-out: IZ; procedure, shortened: as §2
Mycolicibacterium phlei [6] = assay: Antimicrobial activity against Mycobacterium phlei at 100 ug/disc; assay type: functional; conditions: read-out: IZ; procedure, shortened: as §2
[7] = system: Mycolicibacterium smegmatis; assay: Antimicrobial activity against Mycobacterium smegmatis at 100 ug/disc; assay type: functional; conditions: read-out: IZ; procedure, shortened: as §2
[8] = system: Mycobacterium tuberculosis; assay: Antimicrobial activity against Mycobacterium tuberculosis at 100 ug/disc; assay type: functional; conditions: read-out: IZ; procedure, shortened: as §1
[9] = system: Mycolicibacterium smegmatis; assay: Antimicrobial activity against Mycobacterium smegmatis; assay type: functional
Procedure, shortened: (§3)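 Tube dilution MIC, run on compounds with a disc-diffusion zone of at least 18 mm. The DMSO stock (1 mg/mL) was serially diluted to 10–220 µg/mL final in medium, and strains were inoculated at 10^8/mL. Media were tryptic soy or nutrient agar for bacteria and Sabouraud liquid for fungi, incubated 24–48 h at 37 °C (bacteria) or 30 °C (fungi). MIC is the lowest concentration giving clear tubes.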

[10] = system: Mycobacterium tuberculosis; assay: Antimicrobial activity against Mycobacterium tuberculosis; assay type: functional
Saccharomyces cerevisiae [11] = assay: Antimicrobial activity against Saccharomyces cerevisiae at 100 ug/disc; assay type: functional, organism-based; procedure, shortened: as §1
Candida [12] = assay: Antimicrobial activity against Candida sp. IMUR1224 at 100 ug/disc; assay type: functional, organism-based; procedure, shortened: as §1
Candida [13] = assay: Antimicrobial activity against Candida sp. IMUR4249 at 100 ug/disc; assay type: functional, organism-based; procedure, shortened: as §1
Candida [14] = assay: Antimicrobial activity against Candida sp. IMUR4249; assay type: functional; procedure, shortened: as §3
Candida [15] = assay: Antimicrobial activity against Candida sp. IMUR720 at 100 ug/disc; assay type: functional, organism-based; procedure, shortened: as §1
Toxoplasma gondii [16] = assay: Antiparasitic activity against Toxoplasma gondii infected african green monkey Vero cells at 2 mM assessed as infected cells; assay type: functional
Procedure, shortened: (§4)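 Vero cells were infected with RH-strain tachyzoites (5:1 parasite:cell) for 1 h, washed with PBS, and grown 24 h at 37 °C in medium 199 with 5% FCS. Compound was then added for 24 h. Cells were fixed with Bouin's, stained with Giemsa, and at least 400 cells were counted by light microscopy for the percentage infected. Hydroxyurea and sulfadiazine served as references.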

Toxoplasma gondii [17] = assay: Antiparasitic activity against Toxoplasma gondii infected african green monkey Vero cells at 0.1 mM assessed as infected cells; assay type: functional; procedure, shortened: as §4
Toxoplasma gondii [18] = assay: Antiparasitic activity against Toxoplasma gondii infected african green monkey Vero cells at 5 mM assessed as infected cells; assay type: functional; procedure, shortened: as §4
Toxoplasma gondii [19] = assay: Antiparasitic activity against Toxoplasma gondii infected african green monkey Vero cells at 8 mM assessed as infected cells; assay type: functional; procedure, shortened: as §4
Toxoplasma gondii [20] = assay: Antiparasitic activity against Toxoplasma gondii infected african green monkey Vero cells at 20 mM assessed as infected cells; assay type: functional; procedure, shortened: as §4
Vero = assay: Inhibition of uninfected african green monkey Vero cells; assay type: cell-based; conditions: Chlorocebus sabaeus
Toxoplasma gondii [21] = assay: Inhibition of Toxoplasma gondii infected in african green monkey Vero cells; assay type: functional, organism-based
Procedure, shortened: (§5)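 Infected Vero cultures were exposed to compound at 0.01–30 mM for 24 h, in triplicate per assay. IC50 for infected cells and intracellular parasites was derived by non-linear regression, using trypan blue exclusion.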

Toxoplasma gondii [22] = assay: Inhibition of intracellular parasite Toxoplasma gondii; assay type: functional, organism-based; procedure, shortened: as §5
Staphylococcus aureus [23] = assay: Antimicrobial activity against Staphylococcus aureus at 300 ug/disc; assay type: functional; conditions: read-out: IZ; procedure, shortened: as §2
Bacillus subtilis [24] = assay: Antimicrobial activity against Bacillus subtilis at 300 ug/disc; assay type: functional; conditions: read-out: IZ; procedure, shortened: as §2
Micrococcus luteus [25] = assay: Antimicrobial activity against Micrococcus luteus at 300 ug/disc; assay type: functional; conditions: read-out: IZ; procedure, shortened: as §2
Escherichia coli [26] = assay: Antimicrobial activity against Escherichia coli at 300 ug/disc; assay type: functional; conditions: read-out: IZ; procedure, shortened: as §2
Klebsiella pneumoniae [27] = assay: Antimicrobial activity against Klebsiella pneumoniae at 300 ug/disc; assay type: functional; conditions: read-out: IZ; procedure, shortened: as §2
Enterococcus faecalis [28] = assay: Antimicrobial activity against Streptococcus faecalis at 300 ug/disc; assay type: functional; conditions: read-out: IZ; procedure, shortened: as §2
Mycolicibacterium phlei [29] = assay: Antimicrobial activity against Mycobacterium phlei at 300 ug/disc; assay type: functional; conditions: read-out: IZ; procedure, shortened: as §2
[30] = system: Mycolicibacterium smegmatis; assay: Antimicrobial activity against Mycobacterium smegmatis at 300 ug/disc; assay type: functional; conditions: read-out: IZ; procedure, shortened: as §2
[31] = system: Mycobacterium tuberculosis; assay: Antimicrobial activity against Mycobacterium tuberculosis at 300 ug/disc; assay type: functional; conditions: read-out: IZ; procedure, shortened: as §1
Saccharomyces cerevisiae [32] = assay: Antimicrobial activity against Saccharomyces cerevisiae at 300 ug/disc; assay type: functional; conditions: read-out: IZ; procedure, shortened: as §2
Candida [33] = assay: Antimicrobial activity against Candida sp. IMUR1224 at 300 ug/disc; assay type: functional; conditions: read-out: IZ; procedure, shortened: as §2
Candida albicans = assay: Antimicrobial activity against Candida albicans at 300 ug/disc; assay type: functional; conditions: read-out: IZ; procedure, shortened: as §2
Candida [34] = assay: Antimicrobial activity against Candida sp. IMUR4249 at 300 ug/disc; assay type: functional; conditions: read-out: IZ; procedure, shortened: as §2
Enterococcus faecalis [35] = assay: Antimicrobial activity against Streptococcus faecalis; assay type: functional; procedure, shortened: as §3
Staphylococcus aureus [36] = assay: Antimicrobial activity against Staphylococcus aureus; assay type: functional; procedure, shortened: as §3
Candida [37] = assay: Antimicrobial activity against Candida sp. IMUR720 at 300 ug/disc; assay type: functional; conditions: read-out: IZ; procedure, shortened: as §2
Klebsiella pneumoniae [38] = assay: Antimicrobial activity against Klebsiella pneumoniae at 100 ug/disc; assay type: functional; conditions: read-out: IZ; procedure, shortened: as §2

| Compound | zone of inhibition at 100 µg/disc (Staphylococcus aureus [1]) [mm] | zone of inhibition at 100 µg/disc (Bacillus subtilis [2]) [mm] | zone of inhibition at 100 µg/disc (Micrococcus luteus [3]) [mm] | zone of inhibition at 100 µg/disc (Escherichia coli [4]) [mm] | MBC [9] [µg/mL] | MIC [9] [µg/mL] | MBC [10] [µg/mL] | MIC [10] [µg/mL] | MFC (Candida [14]) [µg/mL] | MIC (Candida [14]) [µg/mL] | Activity (Toxoplasma gondii [16]) [%] | Activity (Toxoplasma gondii [17]) [%] | Activity (Toxoplasma gondii [18]) [%] | Activity (Toxoplasma gondii [19]) [%] | Activity (Toxoplasma gondii [20]) [%] | IC50 (Vero) [µM] | IC50 (Toxoplasma gondii [21]) [µM] | IC50 (Toxoplasma gondii [22]) [µM] | zone of inhibition at 300 µg/disc (Staphylococcus aureus [23]) [mm] | zone of inhibition at 300 µg/disc (Bacillus subtilis [24]) [mm] | other results |
| --- | --- | --- | --- | --- | --- | --- | --- | --- | --- | --- | --- | --- | --- | --- | --- | --- | --- | --- | --- | --- | --- |
| CO[C@H]1/C=C/O[C@@]2(C)Oc3c(C)c(O)c4c(O)c(c(/C=N/N5CCN(C)CC5)c(O)c4c3C2=O)NC(=O)/C(C)=C\C=C\[C@H](C)[C@H](O)[C@@H](C)[C@@H](O)[C@@H](C)[C@H](OC(C)=O)[C@@H]1C [RIFAMPIN] | 31 | 20 | 49 | 14 | 130 (≈ 158 µM) | 140 (≈ 170 µM) | 100 (≈ 122 µM) | 110 (≈ 134 µM) |  |  |  |  |  |  |  |  |  |  |  |  | zone of inhibition at 100 µg/disc (Enterococcus faecalis [5]): 20 mm; zone of inhibition at 100 µg/disc (Mycolicibacterium phlei [6]): 25 mm; zone of inhibition at 100 µg/disc [7]: 30 mm; zone of inhibition at 100 µg/disc [8]: 28 mm |
| NYSTATIN |  |  |  |  |  |  |  |  | 70 | 80 |  |  |  |  |  |  |  |  |  |  | inhibition zone (IZ) (Saccharomyces cerevisiae [11]): 20 mm; inhibition zone (IZ) (Candida [12]): 30 mm; inhibition zone (IZ) (Candida [13]): 32 mm; inhibition zone (IZ) (Candida [15]): 20 mm |
| CC(C)(C)c1cc(/C=N/N=C2\SC(CC(=O)O)C(=O)N2c2ccccc2)cc(C(C)(C)C)c1O (stereo not drawn) |  |  |  |  | 140 (≈ 291 µM) | 150 (≈ 311 µM) | 100 (≈ 208 µM) | 110 (≈ 228 µM) |  |  | 0 | 53.55 | 0 | 0 | 0 | 1000 | 1000 | 1000 | 26 | 19 | zone of inhibition at 300 µg/disc (Micrococcus luteus [25]): 22 mm; zone of inhibition at 300 µg/disc (Escherichia coli [26]): < 7 mm; zone of inhibition at 300 µg/disc (Klebsiella pneumoniae [27]): < 7 mm; zone of inhibition at 300 µg/disc (Enterococcus faecalis [28]): 18 mm; zone of inhibition at 300 µg/disc (Mycolicibacterium phlei [29]): 16 mm; zone of inhibition at 300 µg/disc [30]: 26 mm; zone of inhibition at 300 µg/disc [31]: 23 mm; zone of inhibition at 300 µg/disc (Saccharomyces cerevisiae [32]): < 7 mm; zone of inhibition at 300 µg/disc (Candida [33]): < 7 mm; zone of inhibition at 300 µg/disc (Candida albicans): 9 mm; zone of inhibition at 300 µg/disc (Candida [34]): < 7 mm; MBC (Enterococcus faecalis [35]): 190 µg/mL (≈ 395 µM); MIC (Enterococcus faecalis [35]): 200 µg/mL (≈ 415 µM); MBC (Staphylococcus aureus [36]): 45 µg/mL (≈ 93.4 µM); MIC (Staphylococcus aureus [36]): 50 µg/mL (≈ 104 µM); zone of inhibition at 300 µg/disc (Candida [37]): < 7 mm |
| O=C(O)CC1S/C(=N\N=C\c2ccc(Cl)c(Cl)c2)N(c2ccccc2)C1=O (stereo not drawn) |  |  |  |  |  |  | 90 (≈ 213 µM) | 100 (≈ 237 µM) | 100 (≈ 237 µM) | 120 (≈ 284 µM) | 0 | 101 | 0 | 0 | 0 | 4000 | 1500 | 1000 | 11 | 16 | zone of inhibition at 300 µg/disc (Micrococcus luteus [25]): 19 mm; zone of inhibition at 300 µg/disc (Escherichia coli [26]): < 7 mm; zone of inhibition at 300 µg/disc (Klebsiella pneumoniae [27]): < 7 mm; zone of inhibition at 300 µg/disc (Enterococcus faecalis [28]): 11 mm; zone of inhibition at 300 µg/disc (Mycolicibacterium phlei [29]): 12 mm; zone of inhibition at 300 µg/disc [30]: 13 mm; zone of inhibition at 300 µg/disc [31]: 18 mm; zone of inhibition at 300 µg/disc (Saccharomyces cerevisiae [32]): < 7 mm; zone of inhibition at 300 µg/disc (Candida [33]): < 7 mm; zone of inhibition at 300 µg/disc (Candida albicans): 7 mm; zone of inhibition at 300 µg/disc (Candida [34]): 21 mm; zone of inhibition at 300 µg/disc (Candida [37]): < 7 mm |
| O=C(N[C@H](CO)[C@H](O)c1ccc([N+](=O)[O-])cc1)C(Cl)Cl [CHLORAMPHENICOL] | 25 | 27 | 50 | 27 |  |  |  |  |  |  |  |  |  |  |  |  |  |  |  |  | zone of inhibition at 100 µg/disc (Klebsiella pneumoniae [38]): 25 mm; MBC (Enterococcus faecalis [35]): 60 µg/mL (≈ 186 µM); MIC (Enterococcus faecalis [35]): 70 µg/mL (≈ 217 µM); MBC (Staphylococcus aureus [36]): 20 µg/mL (≈ 61.9 µM); MIC (Staphylococcus aureus [36]): 25 µg/mL (≈ 77.4 µM) |
